Source: PubChem (several laboratories)
Thrombin inh: human alpha-thrombin inhibitors, primary screen, counter-screen for coagulation protease inhibitor project, biochemical, 1536-well, fluorogenic AMC substrate; actives 0.26% (n = 220,000); inhibition, % at 5 µM; Boc-VPR-AMC fluorogenic substrate cleavage;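 active = inhibition at or above 40%; inactive = inhibition below 40%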;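 also: 0% = enzyme with no compound and 100% = wells without enzyme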
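Test system: human alpha-thrombin; medium: pH 7.5 Tris-saline with Tween 20; times: reaction at room temperature; signal: AMC fluorescence at 355 nm excitation and 460 nm emission; also added: Boc-VPR-AMC substrate, 15 µM final; dosing: one concentration per compound, 5 µM, with 0.2% DMSO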
FXIIa inh 1536: human FXIIa protease inhibitors, primary screen, biochemical, 1536-well; purified FXIIa, Boc-QGR-AMC fluorogenic substrate, 2 h; inhibition, % at 5 µM; actives 0.3% (n = 220,000); AID 800, 2007; in the data active = inhibition above about 40%;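 also: 0% = enzyme with no compound and 100% = blank without enzyme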
hK5 inh: human KLK5 protease inhibitors, primary screen, biochemical, 1536-well; AID 873, 2007; inhibition, % at 5 µM; Kallikrein-5 (Homo sapiens), Q9Y337; recombinant hK5, fluorogenic AMC substrate cleavage; actives 0.59% (n = 210,000);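 active = inhibition of 40% or more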;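 also: 0% = enzyme controls without compound and 100% = no-enzyme blanks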
Target sequence (Q9Y337 67-293 limits assumed): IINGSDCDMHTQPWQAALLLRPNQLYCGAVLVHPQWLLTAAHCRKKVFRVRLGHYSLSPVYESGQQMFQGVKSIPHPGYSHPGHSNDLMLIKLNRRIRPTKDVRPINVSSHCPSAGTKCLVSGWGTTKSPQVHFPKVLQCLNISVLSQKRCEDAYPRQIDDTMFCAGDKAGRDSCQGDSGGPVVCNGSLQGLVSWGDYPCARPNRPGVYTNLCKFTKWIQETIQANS
FXIa inh: human FXIa protease inhibitors, primary screen, biochemical, 1536-well. Coagulation factor XI (Homo sapiens), P03951. purified FXIa, Boc-Glu-Ala-Arg-AMC fluorogenic substrate. inhibition, % at 5 µM. actives 0.14% (n = 220,000). AID 798, 2007;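 active = inhibition of at least 40%; inactive = inhibition below 40%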;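 also: fluorescence of freed AMC excited at 355 nm; 0% = enzyme without compound and 100% = no enzyme blank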
Wee1 stabilizer: Wee1 degradation inhibitors, primary screen, cell-based, HeLa, Wee1K328M-luciferase, luminescence | Wee1-like protein kinase (Homo sapiens), P30291 | HeLa Luc-Wee1K328M stability; 100% = proteasome inhibitor MG132 effect | reporter increase, % at 5 µM | actives 1.2% (n = 220,000) | AID 1321, 2008;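 active = activation above the mean of all tested compounds plus 3 SD, set per screening run, cut at about 8.8% in these data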;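 also: cells exposed to compound for 20 h before luminescence read; 0% = DMSO alone and 100% = MG132 at 30 µM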
Numbers without * were called inactive; . = no result given. Compounds with a hit are over-represented: about 2.2% of the library has one in this group of screens.

SMILES	Thrombin inh	FXIIa inh 1536	hK5 inh	FXIa inh	Wee1 stabilizer
O=S(=O)(c1ccccc1)N1CCN(c2nnnn2-c2ccccc2)CC1	16	31	63*	4	-1
COc1ccc(CNC(=S)N/N=C/c2ccncc2)cc1	-5	10	-16	0	3
Cc1[nH]n2c(=O)cc(C(C)(C)C)nc2c1-c1ccccc1	3	16	-119	5	9.1*
Cc1cccc(OCC(=O)Nc2ccc(N3CCN(C(=O)c4ccccc4)CC3)cc2)c1	0	-12	-3	2	3
COc1cc(Cl)c(C)cc1NC(=O)CSc1cc(Cl)ccc1Cl	-8	5	-6	1	-3
Oc1ccccc1/C=C/c1noc(-c2ccccc2O)n1	0	4	-1	-2	9.2*
CCn1c(SCC(=O)Nc2ccc3c(c2)oc2ccccc23)nnc1-c1ccc(N)cc1	-11	23	0	12	-2
CC(=O)N(c1ccc(Cl)cc1)c1nc(C)cc(C)c1C#N	-3	4	-2	-6	-4
CCn1c(=O)cc(SCC(=O)N2CCCCC2)c2ccccc21	13	19	121*	5	1
OCC1(CCc2ccccc2)CCN(Cc2cc(Cl)ccc2O)CC1	-6	0	-6	-7	-2
COC(=O)[C@@H]1C(c2c(OC)cc(OC)cc2OC)=NO[C@H]1C(=O)OC	-6	7	-7	5	4
COC(=O)c1c(C)nn(-c2ccccc2)c1N	-4	5	-5	5	-1
Cc1cccc(C)c1OCCNC(=O)CCC(=O)c1ccccc1	-6	14	-6	5	0
COc1cccc(C2CC(c3ccc(F)cc3)Nc3nc(N)nn32)c1 (stereo not given)	19	12	53*	14	2
c1cc(CNC2=NCCCCC2)ccn1	11	26	65*	4	2
CCOC(=O)NC(=O)/C(N=Nc1ccc(C(F)(F)F)cc1)=C(\C)O	-2	2	-3	-4	9.9*
CCn1c(SCC(=O)N2CCN(c3ccccc3)CC2)nnc1-c1cc2cc(Cl)ccc2o1	16	47*	0	18	-2
CCOc1ccc(NC(=O)CSc2ncn[nH]2)c([N+](=O)[O-])c1	-9	10	-9	0	0
O=C(NCCO)/C(=C\c1ccc(Br)cc1)NC(=O)c1cccs1	-2	10	-6	3	-1
Clc1ccc(-n2ncc3c(NCC4CCCO4)ncnc32)cc1 (stereo not given)	2	5	-1	9	9.6*
CCOc1ccccc1NC(=O)C1CCCN(S(=O)(=O)c2cccc3nsnc23)C1 (stereo not given)	11	23	121*	11	1
CC(=O)NN1C(=O)/C(=C\c2ccc(O)cc2)SC1=S	-4	14	3	2	5
N#CC1C(C#N)N2CCCN2C1c1ccc(Br)cc1 (stereo not given)	-3	5	2	5	-2
COC(=O)c1ccc(NC(=S)Nc2ccc(O)cc2)cc1	14	61*	33	28	1
CCc1cccc(Oc2nn[nH]n2)c1	20	16	77*	9	-2
SMILES	Thrombin inh	FXIIa inh 1536	hK5 inh	FXIa inh	Wee1 stabilizer
CC(=O)c1ccccc1NCC(=O)Nc1ccc(C)cc1	-2	0	-6	-2	-2
COc1cc2c(cc1OC)C(C)N(S(=O)(=O)c1cn(C)cn1)CC2 (stereo not given)	-5	1	5	-19	9.4*
COc1ccc2c(c1)-c1nc(NC(=O)c3cccs3)sc1CC2	4	22	-14	49*	3
CC(=O)[C@H]1[C@H](c2cccc(Cl)c2)C(C#N)(C#N)[C@@H]2c3ccccc3C=CN21	-7	12	-10	2	1
NC(=O)COc1ccc(-n2cnnn2)cc1	-15	2	5	-4	-3
CC(OC(=O)CCc1nc2ccccc2c(=O)[nH]1)C(=O)c1ccc(C(C)(C)C)cc1 (stereo not given)	-17	1	-11	-6	-4
c1ccc(N2CCN(c3nnc(Cc4cccnc4)c4ccccc34)CC2)nc1	5	4	43*	-1	1
Cc1ccc(N2CC(C)Cn3c2nc2c3c(=O)n(CC(=O)OCc3ccccc3)c(=O)n2C)cc1C (stereo not given)	15	25	44*	6	-2
CCCC(C)NC(=O)Cc1ccccc1 (stereo not given)	4	45*	8	4	3
O=C(NC1CCCCC1)C1CCN(c2nnnn2-c2ccccc2)CC1	82*	21	28	27	1
C/C(=N/Oc1nc(C)cc(C)n1)c1ccc(Cl)cc1Cl	2	8	-4	1	0
O=C(CC1S/C(=N/N=C/c2c[nH]c3ccc(OCc4ccccc4)cc23)NC1=O)Nc1ccccc1 (stereo not given)	1	6	-8	-1	8.9*
O=C(/C=C/c1ccccc1)C1C(=O)c2ccccc2C1=O	-7	2	-3	0	10*
Cc1ccc2nc(N(CCCN(C)C)C(=O)c3ccco3)sc2c1	-11	7	1	-1	10*
COc1ccc(CNC(=O)COC(=O)/C=C/c2cccc(Br)c2)cc1	-4	10	0	3	-1
O=C(Cn1cncn1)N/N=C/c1cccc(Cl)c1	1	9	0	4	1
CC1=C(C(=O)OCCOc2ccccc2)C(c2ccc(C)o2)C2=C(CC(C)(C)CC2=O)N1 (stereo not given)	-4	10	-11	-2	3
COc1cc(OC)c(S(=O)(=O)Nc2ccc(C)cn2)cc1NC(C)=O	-4	5	2	7	-1
O=C(NCc1ccccc1)NC(=O)c1ccncc1	3	19	40*	3	-1
